According to ChEMBL document CHEMBL3259718, “Identifying structural determinants of potency for analogs of apelin-13: integration of C-terminal truncation with structure-activity” (Bioorg Med Chem, 2014):
pEC50: −log10 of the molar value. Structures can show the parent of a compound that is named as a salt. Square brackets hold non-standard residues; d marks the D form. Peptide text beside a SMILES is read from it. * marks the point of attachment. hPhe = N[C@@H](CCc1ccccc1)C(=O)O; Nle = CCCC[C@H](N)C(=O)O; Aoc = NCCCCCCCC(=O)O; Tfa = O=C(C(F)(F)F)*

Key:
[1] = Retention time of the compound by HPLC analysis; format: physicochemical
How it was run: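 Analytical reverse-phase HPLC on a peptide C18 column with a 5–45% acetonitrile gradient over 30 min. Identity was confirmed by ESI-MS mass.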

Apelin receptor = biological target: T1, Apelin receptor (Homo sapiens, UniProt P35414); assay: Agonist activity at APJ receptor (unknown origin) expressed in CHO cells co-expressing with Calphaq16 assessed as calcium mobilization; format: functional, cell-based; conditions: for pEC50: read-out: EC50; for EC50: read-out: pEC50 (converted)
T1 sequence (P35414 whole entry): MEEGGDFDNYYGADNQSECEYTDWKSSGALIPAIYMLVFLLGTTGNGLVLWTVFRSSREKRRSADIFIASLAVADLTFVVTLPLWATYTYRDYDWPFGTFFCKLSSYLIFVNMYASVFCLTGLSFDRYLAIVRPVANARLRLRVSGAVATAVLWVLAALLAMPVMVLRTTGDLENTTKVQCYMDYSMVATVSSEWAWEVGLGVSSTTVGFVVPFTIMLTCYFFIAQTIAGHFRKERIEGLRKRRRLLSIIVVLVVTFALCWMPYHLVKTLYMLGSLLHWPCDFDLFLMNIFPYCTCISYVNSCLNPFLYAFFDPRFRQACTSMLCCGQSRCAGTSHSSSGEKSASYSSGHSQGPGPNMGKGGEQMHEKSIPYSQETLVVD

[2] = Half life in rat plasma at pH 7.4 by LC-MS/MS analysis; format: ADME, cell-free
How it was run: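 Peptide incubated in rat plasma adjusted to pH 7.4 at 37 °C, with DMSO kept below 2.5%. Reactions were stopped with acetonitrile at 0, 2, 5, 15, 30 and 60 min and clarified by centrifugation. Parent remaining was quantified by UPLC-MS/MS using MRM.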

Plasma [3] = assay: Drug metabolism in rat plasma assessed as Ac-R-P-Nle-L-A after 15 to 25 mins by ESI-MS analysis; format: ADME, cell-free
How it was run: (§1)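 Peptide incubated in rat serum, with aliquots taken over a time course. Samples were run on reverse-phase capillary C18 nano-LC, with mobile phase B rising linearly from 10% to 60% over 55 min at 450 nl/min. Detection was positive-ion nano-ESI Orbitrap MS in data-dependent mode (1 FTMS plus 3 IT-MS/MS cycles, resolution 7500). Fragments were assigned from [M+H]+ masses using peptide ladder predictions.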

Plasma [4] = assay: Drug metabolism in rat plasma assessed as Ac-R-P-Nle after 15 to 25 mins by ESI-MS analysis; format: ADME, cell-free; how it was run: as §1

Retention_time [1] [min]	pEC50 (Apelin receptor)	Compound	other results
17.44	–	CSCC[C@H](NC(=O)[C@@H]1CCCN1C(=O)CNC(=O)[C@H](CCCCN)NC(=O)[C@H](Cc1cnc[nH]1)NC(=O)[C@H](CO)NC(=O)[C@H](CC(C)C)NC(=O)[C@H](CCCNC(=N)N)NC(=O)[C@@H]1CCCN1C(=O)[C@H](CCCNC(=N)N)NC(=O)[C@@H]1CCC(=O)N1)C(=O)N1CCC[C@H]1C(=O)N[C@@H](Cc1ccccc1)C(=O)O	–
13.25	–	CC(=O)N[C@@H](CCCNC(=N)N)C(=O)N1CCC[C@H]1C(=O)N[C@@H](CCCCN)C(=O)N[C@@H](CC(C)C)C(=O)N[C@@H](C)C(=O)N[C@@H](C)C(=O)N[C@@H](CCCCN)C(=O)NCC(=O)N1CCC[C@@H]1C(=O)N[C@@H](CC(C)C)C(N)=O	pEC50 (Apelin receptor; cho): 8.77
17.23	< 5.52	CC(=O)N[C@@H](CCCCNC(=O)C(F)(F)F)C(=O)N1CCC[C@H]1C(=O)N[C@@H](CCCNC(=N)N)C(=O)N[C@@H](CC(C)C)C(=O)N[C@@H](C)C(=O)N[C@@H](C)C(=O)N[C@@H](CCCCN)C(=O)NCC(=O)N1CCC[C@H]1C(=O)N[C@@H](CC(C)C)C(N)=O (Ac-K(Tfa)PRLAAKGPL-NH2)	–
17.64	8.66	CCCC[C@H](NC(=O)[C@H](C)NC(=O)[C@H](C)NC(=O)[C@H](CC(C)C)NC(=O)[C@H](CCCCN)NC(=O)[C@@H]1CCCN1C(=O)[C@H](CCCNC(=N)N)NC(C)=O)C(=O)NCC(=O)N1CCC[C@H]1C(=O)N[C@@H](CC(C)C)C(N)=O (Ac-RPKLAA[Nle]GPL-NH2)	–
22	< 5.52	CC(=O)N[C@@H](CCCNC(=N)N)C(=O)N1CCC[C@H]1C(=O)NCCCCCCCC(=O)N[C@@H](CC(C)C)C(=O)N[C@@H](C)C(=O)N[C@@H](C)C(=O)N[C@@H](C)C(=O)NCC(=O)N1CCC[C@H]1C(=O)N[C@@H](CC(C)C)C(N)=O (Ac-RP[Aoc]LAAAGPL-NH2)	–
16.64	8.49	CCCC[C@H](NC(=O)[C@@H]1CCCN1C(=O)[C@H](CCCNC(=N)N)NC(C)=O)C(=O)N[C@@H](CC(C)C)C(=O)N[C@@H](C)C(=O)N[C@@H](C)C(=O)N[C@@H](CCCCN)C(=O)NCC(=O)N1CCC[C@H]1C(=O)N[C@@H](CC(C)C)C(N)=O (Ac-RP[Nle]LAAKGPL-NH2)	–
16.79	7.48	CCCC[C@H](NC(=O)[C@H](C)NC(=O)[C@H](C)NC(=O)[C@H](CC(C)C)NC(=O)[C@H](CCCC)NC(=O)[C@@H]1CCCN1C(=O)[C@H](CCCNC(=N)N)NC(C)=O)C(=O)NCC(=O)N1CCC[C@H]1C(=O)N[C@@H](CC(C)C)C(N)=O (Ac-RP[Nle]LAA[Nle]GPL-NH2)	half-life [2]: 2 min; Drug metabolism (Plasma [3]): metabolite_detected; Drug metabolism (Plasma [4]): metabolite_detected
19.43	6.27	CCCC[C@H](NC(=O)[C@@H]1CCCN1C(=O)[C@H](CCCNC(=N)N)NC(C)=O)C(=O)NCCCCCCCC(=O)N[C@@H](C)C(=O)N[C@@H](C)C(=O)N[C@@H](CCCCN)C(=O)NCC(=O)N1CCC[C@H]1C(=O)N[C@@H](CC(C)C)C(N)=O (Ac-RP[Nle][Aoc]AAKGPL-NH2)	–
18.37	7.14	CCCC[C@H](NC(=O)[C@@H]1CCCN1C(=O)[C@H](CCCNC(=N)N)NC(C)=O)C(=O)N[C@@H](CCc1ccccc1)C(=O)N[C@@H](C)C(=O)N[C@@H](C)C(=O)N[C@@H](CCCCN)C(=O)NCC(=O)N1CCC[C@H]1C(=O)N[C@@H](CC(C)C)C(N)=O (Ac-RP[Nle][hPhe]AAKGPL-NH2)	–
13.2	5.86	Ac-APRLSHKGPL-NH2	–
–	–	Ac-KGPMPF-OH	EC50 (Apelin receptor): > 31600 nM
13.08	6.31	Ac-KPRLAAKGPL-NH2	–
–	–	Ac-LSHKGPMPF-OH	EC50 (Apelin receptor): > 31600 nM
13.23	7.51	Ac-RARLAAKGPL-NH2	–
14.15	8.05	Ac-RPALAAKGPL-NH2	–
13.91	7.36	Ac-RPKFAAKGPL-NH2	–
11.33	6.03	Ac-RPRAAAKGPL-NH2	–
14.93	6.20	Ac-RPRLAAAGPL-NH2	–
12.37	6.63	Ac-RPRLAAKGAL-NH2	–
13.64	8.96	Ac-RPRLAAKGPL-NH2	–
13.43	8.33	Ac-RPRLSHKGPF-NH2	–
12.43	8.72	Ac-RPRLSHKGPL-NH2	–
11.47	8.36	Ac-RPRLSHKGPM-NH2	–
10.84	6.16	Ac-RPRLSHKGPV-NH2	–
15.93	< 5.52	H-QRPRLS-NH2	–
13.49	< 5.52	H-QRPRLSH-NH2	–
12.94	< 5.52	H-QRPRLSHK-NH2	–
–	< 5.52	H-QRPRLSHKG-NH2	–
–	5.63	H-QRPRLSHKGP-NH2	–
